The nature of test [1]: inhibitors of TNFa-induced NFkB p65 translocation, primary screen, imaging, HUVEC, MLSMR starter and 10KST1 sets (AID 438;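 active = inhibition above 20% together with a positive visual image hit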;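 also: compound added about 3h40 before a 20 min TNFalpha stimulation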;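 as to inhibition: signal is the nuclear over cytoplasmic p65 intensity ratio per well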). The conditions noted are these: HUVEC TNFa-induced p65 nuclear translocation; cell count: measured here: nuclei count (cytotoxicity indicator), at 2.08 µM; inhibition: at 2 µM, stronger effect = higher value, 0% TNFa-plus-vehicle, 100% no-TNFa wells.
A short description of test [2]: inhibitors of mutant huntingtin aggregation, primary screen, imaging, exon1htt(103Q)mCFP cells, high-content imaging (AID 483;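 active = visual image review flags a hit and inhibition of aggregation exceeds 20%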;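 also: compound exposure lasted 3 days before fixation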;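 as to nuclei count: percent of the per-plate median nuclei count of sample wells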). As to conditions: exon1htt(103Q)mCFP cell line, aggregate imaging, at 2 µM; inhibition of aggregation: stronger effect = higher value; nuclei count: measured here: cell count, toxicity.
A short description of test [3]: inhibitors of E-selectin induction by TNFa, primary screen, imaging, HUVEC, immunofluorescence, MLSMR starter and 10KST1 sets (AID 487;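 active = visually confirmed hit in the image check and inhibition above 20%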;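 as to inhibition: signal is fraction of cell area covered by stained E-selectin grains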;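 as to nuclei count: 100% = median nuclei count of all wells on the same plate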). As to conditions: HUVEC TNFalpha-induced E-selectin immunofluorescence imaging, at 2 µM; inhibition: stronger effect = higher value; nuclei count: measured here: cell number, toxicity.
For test [4], the target named is Voltage-gated potassium channel subunit beta-2 (Rattus norvegicus) (UniProt P62483). Description: KvBeta enzyme negative modulators, primary screen, biochemical, NADPH fluorescence (AID 622;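 active = fluorescence slope higher than the sample average by over 3 SD, cut at about -0.22 in these data, passing the limit was not always enough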;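 also: slope of raw intensity against log time taken from 70 to 1610 s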). As to conditions: recombinant KvBeta, 4-cyanobenzaldehyde reduction, at 10 µM, stronger effect = higher value.
The target is the same in test [5]. Description: KvBeta positive modulators, primary screen, biochemical, NADPH fluorescence (AID 623;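 active = NADPH fluorescence slope more negative than the mean of all samples by about 3 SD, 99.7% confidence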;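 also: fluorescence intensity change per second fitted from 20 to 320 s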). The conditions noted are these: Recombinant KvBeta, NADPH fluorescence decrease slope, 10 min; at 10 µM; stronger effect = lower value.
Test [6] concerns the target Alpha-2C adrenergic receptor (Homo sapiens) (UniProt P18825). Description: modulators of alpha2C/GIRK thallium flux, primary screen, cell-based, HEK293 alpha2C/GIRK1/2 (AID 624;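 active = fluorescence slope after compound addition differing from the mean of all screened samples at 99.7% confidence, in either direction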;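 also: slope of fluorescence ratio to pre-addition baseline per second over 15 to 24 s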). As to conditions: thallium flux BTC fluorescence, at 10 µM, actives lie on both sides.
Test [7] is described as follows: inhibitors of larval lipid processing in zebrafish, primary screen, whole organism, PED6 fluorescence, gall bladder and intestine (AID 686).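 Also: larvae 5 to 7 days old with five fish per well; signal comes from phospholipase A2 cleavage of quenched PED6 carried via bile; overnight exposure to compound and PED6 before scoring.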 The conditions noted are these: Zebrafish larvae PED6 lipid processing, fluorescence scoring; screened at 20 µM (by protocol). The gist of the method:
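System: live zebrafish larvae aged 5-7 days, whole organism; measure: graded gall bladder and intestinal fluorescence inhibition per well; incubation: overnight exposure; reagent: ingested quenched lipid PED6 at 100 nM; signal: By-eye fluorescence microscopy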

Test [8] in a line: inhibitors of Sendai virus-induced IRF3 signaling, primary screen, TLR/RLR signaling modifier project, cell-based, Sendai virus stimulus, luciferase, 10K MLSCN set (AID 602276;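 active = inhibition at or above 50% at 10 µM; inactive = inhibition below 50%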;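 also: firefly luciferase from ISG56 promoter only with Renilla not read in this screen; 0% = Sendai virus plus DMSO and 100% = medium plus DMSO without virus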). The conditions noted are these: HEK293 RL24 IRF3 luciferase reporter, at 10 µM, stronger effect = higher value. (Reporter assays use an easily measured gene product as a stand-in for the process of interest.)
The nature of test [9]: inhibitors of poly I:C-induced TLR3 signaling, primary screen, cell-based, poly I:C stimulus, luciferase, 10K MLSCN set (AID 602277;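 active = inhibition of the reporter signal at or above 50%; inactive = inhibition below 50%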). The conditions noted are these: HEK293-TLR3 RL24 IRF3 luciferase reporter, at 10 µM, stronger effect = higher value.

Each structure is given as a SMILES string. Calls of active or inactive are those of the source.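 The calls were made as follows, unless noted: active = a full or partial loss of lipid-probe fluorescence in the fish gall bladder, intestine or both, judged by eye; inactive = no fluorescence loss, or compound toxic to the fish.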

Chain of Alpha-2C adrenergic receptor (Homo sapiens) (P18825 whole entry, looked up): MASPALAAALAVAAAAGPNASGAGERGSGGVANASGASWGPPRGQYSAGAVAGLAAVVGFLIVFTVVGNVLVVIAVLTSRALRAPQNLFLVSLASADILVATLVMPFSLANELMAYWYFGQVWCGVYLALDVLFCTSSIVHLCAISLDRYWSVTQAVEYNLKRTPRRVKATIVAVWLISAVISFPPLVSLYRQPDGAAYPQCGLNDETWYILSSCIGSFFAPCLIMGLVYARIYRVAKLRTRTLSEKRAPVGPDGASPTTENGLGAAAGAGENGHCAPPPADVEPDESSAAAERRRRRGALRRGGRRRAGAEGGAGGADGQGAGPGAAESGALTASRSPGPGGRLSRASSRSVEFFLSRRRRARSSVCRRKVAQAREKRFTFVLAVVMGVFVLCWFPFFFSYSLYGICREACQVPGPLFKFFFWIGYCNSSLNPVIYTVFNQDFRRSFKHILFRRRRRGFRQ
Chain of Voltage-gated potassium channel subunit beta-2 (Rattus norvegicus) (P62483 whole entry, looked up): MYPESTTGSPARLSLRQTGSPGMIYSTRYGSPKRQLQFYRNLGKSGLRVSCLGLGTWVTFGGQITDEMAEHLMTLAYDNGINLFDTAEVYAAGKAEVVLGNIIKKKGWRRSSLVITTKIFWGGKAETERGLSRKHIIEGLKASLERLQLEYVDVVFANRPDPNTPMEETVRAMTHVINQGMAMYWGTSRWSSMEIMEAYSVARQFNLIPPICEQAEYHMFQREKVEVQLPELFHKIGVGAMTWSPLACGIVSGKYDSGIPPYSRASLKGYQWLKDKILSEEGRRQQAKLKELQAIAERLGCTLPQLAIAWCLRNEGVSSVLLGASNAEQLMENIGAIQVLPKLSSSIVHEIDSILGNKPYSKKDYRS

The term inhibition denotes the relative decrease from the control value, in per cent. Regarding `Cc1sc2nc3n(c(=O)c2c1C)NC(=O)CC3`, the cell count in [1] is 744. Besides, the inhibition was -7.3% (inactive) in test [1], 32.1% (inactive) in [3], 16.2% (inactive) in test [8] and 12.8% (inactive) in test [9]. Moreover, in test [2], the inhibition of aggregation is -15% (inactive). Also, the nuclei count turned out to be 66.7% in test [2] and 85% in test [3]. Also, the fluorescence slope in [4] is -0.421 (inactive). Also, in test [5], the NADPH fluorescence slope was -2.9e-05 (inactive). In addition, the slope in [6] was 0.0069 (inactive). In addition, the molecule was classed as inactive in test [7].

Regarding `Cc1nnc(SCc2cccc(Oc3ccccc3)c2)n1N`, the cell count in test [1] is 701. Also, the inhibition in [1] was -4.2% (inactive); in test [3] it was -59.1% (inactive); in test [8], -4.43% (inactive); in test [9], 98.8% (active). Further, the inhibition of aggregation in test [2] was 2.8% (inactive). The values for the nuclei count in test [2] and in test [3] were 108% and 105%, respectively. Moreover, the fluorescence slope in test [4] is -0.384 (inactive). Moreover, the NADPH fluorescence slope in test [5] was -3e-05 (inactive). In addition, the slope in [6] is 0.00543 (inactive). Besides, in test [7], the molecule was called inactive.

Regarding `Cc1ccc(CN2C(=O)CCC2C(=O)NCCCN2CCCC(C)C2)cc1` (stereo not drawn), the cell count in test [1] came out at 436. Moreover, the inhibition in test [1] is 6.9% (inactive); in test [3] it was -43.5% (inactive); in test [8], -5.02% (inactive); in test [9], 4.05% (inactive). The inhibition of aggregation in test [2] is -3.9% (inactive). The nuclei count amounted to 106% in test [2] and 129% in test [3]. Besides, in test [4], the fluorescence slope was -0.434 (inactive). For the same molecule, in [5], the NADPH fluorescence slope was -2.5e-05 (inactive). For the same molecule, in test [6], the slope was 0.0056 (inactive). Moreover, the molecule was classed as inactive in test [7].

Regarding `CC(C)CC(c1nnnn1C(C)(C)C)N1CCN(C2CCCC2)CC1` (stereo not drawn), the cell count in test [1] came to 487. Also, the inhibition in [1] was 7.1% (inactive); in [3] it was -5.6% (inactive); in test [8], 5.92% (inactive); in [9] it was 13.5% (inactive). For the same molecule, the inhibition of aggregation in [2] was -11.7% (inactive). For the same molecule, the values for the nuclei count in test [2] and in [3] were 98.2% and 109%, respectively. In addition, in [4], the fluorescence slope was -0.33 (inactive). In addition, in test [5], the NADPH fluorescence slope was -6.5e-05 (inactive). Besides, in test [6], the slope is 0.00477 (inactive). In addition, the molecule was classed as inactive in test [7].

Turning to `CCc1ccccc1N1C(=O)C2CC(C)=C(C)CC2C1=O` (stereo not drawn), the cell count in test [1] came to 500. The inhibition in test [1] is 5.5% (inactive); in test [3] it was -355% (inactive); in test [8], 10.5% (inactive); in [9], 4.14% (inactive). Besides, in test [2], the inhibition of aggregation is 18.2% (inactive). Further, the nuclei count stood at 92.1% in test [2] and 124% in test [3]. Besides, the fluorescence slope in test [4] is -0.368 (inactive). The NADPH fluorescence slope in [5] was -5.9e-05 (inactive). For the same molecule, in test [6], the slope was 0.00511 (inactive). The molecule was called inactive in [7].

Turning to `CCOC(=O)C1CCN(C(=O)Nc2ccc3nc(C)c(C)nc3c2)CC1`, the cell count in [1] stood at 331. Besides, the inhibition in test [1] was 2% (inactive); in test [3], -20.1% (inactive); in [8] it was 8.11% (inactive); in test [9], 5.19% (inactive). The inhibition of aggregation in test [2] was 26.1% (inactive). For the same molecule, the nuclei count in test [2] worked out at 84.8%; in [3], 90.9%. In addition, the fluorescence slope in [4] was -0.00743 (active). The NADPH fluorescence slope in test [5] is -2.9e-06 (inactive). In addition, the slope in [6] is 0.00559 (inactive). Moreover, the molecule was classed as inactive in test [7].

As to `Cc1csc(NC(=O)c2ccccc2C(=O)O)n1`, the cell count in [1] came to 418. Further, the inhibition in [1] was 9% (inactive); in test [3], -46.7% (inactive); in test [8], 5.94% (inactive); in test [9], 3.54% (inactive). Moreover, the inhibition of aggregation in test [2] is -16.7% (inactive). In addition, the nuclei count in test [2] stood at 111%; in test [3], 116%. Besides, the fluorescence slope in [4] was -0.358 (inactive). For the same molecule, in test [5], the NADPH fluorescence slope is -6.8e-05 (inactive). Further, the slope in [6] was 0.00549 (inactive). The molecule was called inactive in [7].

As for `Brc1ccc2ncnc(Nc3ccc(N4CCOCC4)cc3)c2c1`, in [1], the cell count was 534. Besides, the inhibition in test [1] was -13.2% (inactive); in test [3], 29.5% (inactive); in [8], 16.4% (inactive); in [9] it was 1.52% (inactive). Besides, in [2], the inhibition of aggregation was 8.9% (inactive). Moreover, the nuclei count in [2] was determined as 106%; in [3], 84.4%. Further, the fluorescence slope in test [4] is -0.375 (inactive). Further, in [5], the NADPH fluorescence slope was -5.5e-05 (inactive). Further, in test [6], the slope was 0.00328 (inactive). The molecule was classed as inactive in [7].

Turning to `CC(C)(C)C(=O)OCC1OC(n2cnc(C(N)=O)n2)C(O)C1O` (stereo not drawn), the cell count in test [1] was found to be 468. Moreover, the inhibition in test [1] is -8.7% (inactive); in test [3], 49.3% (inactive); in test [8], 5.04% (inactive); in [9], 4.14% (inactive). The inhibition of aggregation in [2] is 7.9% (inactive). Moreover, the nuclei count was found to be 88.9% in test [2] and 88% in [3]. In test [4], the fluorescence slope was -0.382 (inactive). Further, the NADPH fluorescence slope in test [5] is 8.9e-07 (inactive). For the same molecule, the slope in test [6] is 0.00529 (inactive). In addition, the outcome in test [7] was inactive.

`CN(C)c1ccc(NC(=O)Nc2cccc(Cl)c2)cc1`: the cell count in [1] was found to be 387. In addition, the inhibition in [1] was 2.3% (inactive); in [3] it was -10% (inactive); in test [8], -43.6% (inactive); in test [9] it was -104% (inactive). Further, in test [2], the inhibition of aggregation was 1.1% (inactive). In addition, the nuclei count in test [2] came out at 106%; in [3], 109%. Also, in test [4], the fluorescence slope was -0.436 (inactive). Besides, in test [5], the NADPH fluorescence slope was -3.6e-05 (inactive). Also, in test [6], the slope was 0.00643 (inactive). Further, the outcome in test [7] was inactive.

Take `O=c1c2cnn(-c3ccccc3)c2ncn1/N=C/c1ccncc1`: in test [1], the cell count is 476. Moreover, the inhibition in [1] is -7.8% (inactive); in test [3], -71.4% (inactive); in [8] it was 11.6% (inactive); in test [9] it was 11.3% (inactive). The inhibition of aggregation in [2] is 3.3% (inactive). Also, the nuclei count in test [2] is 119%; in test [3], 108%. In addition, the fluorescence slope in [4] was -0.378 (inactive). Also, the NADPH fluorescence slope in [5] was -5.9e-05 (inactive). Besides, in test [6], the slope was 0.00444 (inactive). The molecule was classed as inactive in [7].

Turning to `CSc1ncc(Cl)c(C(=O)Nc2ccc(S(=O)(=O)N3CCOCC3)cc2)n1`, in test [1], the cell count is 288. The inhibition in [1] is -0.8% (inactive); in test [3] it was 2.7% (inactive); in test [8] it was 4.78% (inactive); in test [9] it was 0.446% (inactive). Besides, the inhibition of aggregation in [2] is -8.6% (inactive). Moreover, the nuclei count in test [2] was 101%; in [3], 131%. Further, the fluorescence slope in test [4] is -0.433 (inactive). The NADPH fluorescence slope in [5] was -5.7e-05 (inactive). In addition, the slope in test [6] is 0.00479 (inactive). Besides, the result in test [7] was inactive.

Turning to `Cc1ccc2[nH]c3c(c2c1)CN(C(=O)CN1CCN(c2cccc(C)c2C)CC1)CC3`, the cell count in [1] was 392. Moreover, the inhibition in test [1] was 6.2% (inactive); in test [3], -86.9% (inactive); in test [8], 22.6% (inactive); in [9], 24.6% (inactive). For the same molecule, the inhibition of aggregation in test [2] was 22.7% (inactive). Moreover, the nuclei count in test [2] was 75.3%; in test [3] it was 111%. In test [4], the fluorescence slope was -0.306 (inactive). The NADPH fluorescence slope in test [5] is -2.6e-05 (inactive). The slope in [6] is 0.00467 (inactive). In addition, the outcome in test [7] was inactive.

For `CN(CC(=O)Nc1cccnc1)S(=O)(=O)c1cc(Cl)ccc1Cl`, the cell count in [1] was found to be 448. Further, the inhibition in test [1] was 12.5% (inactive); in test [3] it was -44.8% (inactive); in [8] it was -8.87% (inactive); in test [9], -13.1% (inactive). In [2], the inhibition of aggregation is -7.7% (inactive). Besides, the nuclei count in [2] was 101%; in test [3], 98.2%. For the same molecule, the fluorescence slope in test [4] is -0.468 (inactive). In addition, the NADPH fluorescence slope in test [5] was -1.6e-06 (inactive). The slope in [6] is 0.00566 (inactive). Also, the molecule was called inactive in test [7].

The values above are taken from PubChem BioAssay.
